How the values were obtained:
[1] = biological target: Misshapen-like kinase 1 (Homo sapiens) (UniProt Q8N4C8); test: Inhibition of ZC3 Lys2 labeling site in human Huh-7 cell lysate at 1 uM by KiNativ Profiling analysis relative to control; type: subcellular
[2] = biological target: T1, Serine/threonine-protein kinase TBK1 (Homo sapiens) (UniProt Q9UHD2); test: Inhibition of TBK1 Lys2 labeling site in human A-375 cells at 0.5 uM by KiNativ Profiling analysis relative to control; type: cell-based
T1 sequence (whole entry): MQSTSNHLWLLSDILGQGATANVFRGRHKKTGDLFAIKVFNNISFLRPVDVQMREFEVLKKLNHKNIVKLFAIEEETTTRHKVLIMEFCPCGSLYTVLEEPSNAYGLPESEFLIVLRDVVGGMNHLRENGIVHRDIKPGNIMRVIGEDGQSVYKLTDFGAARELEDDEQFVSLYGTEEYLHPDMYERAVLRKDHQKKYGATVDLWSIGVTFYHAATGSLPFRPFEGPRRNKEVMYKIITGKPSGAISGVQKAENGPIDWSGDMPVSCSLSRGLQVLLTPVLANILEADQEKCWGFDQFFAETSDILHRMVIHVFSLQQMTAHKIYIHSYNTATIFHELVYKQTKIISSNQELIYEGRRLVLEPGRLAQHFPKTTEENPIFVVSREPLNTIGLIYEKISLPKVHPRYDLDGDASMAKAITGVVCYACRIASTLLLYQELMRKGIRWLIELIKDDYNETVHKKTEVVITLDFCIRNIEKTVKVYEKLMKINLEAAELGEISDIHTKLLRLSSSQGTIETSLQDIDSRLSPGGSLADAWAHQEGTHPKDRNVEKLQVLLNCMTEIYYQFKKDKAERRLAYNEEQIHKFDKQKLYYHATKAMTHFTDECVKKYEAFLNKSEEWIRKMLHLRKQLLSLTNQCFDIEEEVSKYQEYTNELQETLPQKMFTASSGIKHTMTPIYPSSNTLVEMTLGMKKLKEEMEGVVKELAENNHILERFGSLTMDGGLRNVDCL

[3] = biological target: DNA-PK/Ku70/Ku85 (Homo sapiens) (UniProt P78527+P12956+P13010); test: Inhibition of DNAPK ATP labeling site harbouring GHDEREHPFLVKGGEDLR in human A-375 cells at 0.5 uM by KiNativ Profiling analysis relative to control; type: cell-based
Summary of the method: (§1)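 Live A375 melanoma cells were treated with compound at 0.5 or 5 μM, then lysed. Lysates were labeled with a lysine-reactive ATP or ADP-biotin probe. The read-out was protection of each kinase probe-labeling site from labeling, relative to control.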

[4] = biological target: TRAF2 and NCK-interacting protein kinase (Homo sapiens) (UniProt Q9UKE5); test: Inhibition of ZC2/TNIK Lys2 labeling site in human A-375 cells at 0.05 uM by KiNativ Profiling analysis relative to control; type: cell-based
[5] = biological target: Cyclin-dependent kinase 11B (Homo sapiens) (UniProt P21127); test: Inhibition of PITSLRE Lys2 labeling site in human A-375 cells at 5 uM by KiNativ Profiling analysis relative to control; type: cell-based
[6] = biological target: T2, Kinase suppressor of Ras 1 (Homo sapiens) (UniProt Q8IVT5); test: Inhibition of KSR1 ACT labeling site harbouring SKNVFYDNGK in human A-375 cells at 0.5 uM by KiNativ Profiling analysis relative to control; type: cell-based
T2 sequence (whole entry): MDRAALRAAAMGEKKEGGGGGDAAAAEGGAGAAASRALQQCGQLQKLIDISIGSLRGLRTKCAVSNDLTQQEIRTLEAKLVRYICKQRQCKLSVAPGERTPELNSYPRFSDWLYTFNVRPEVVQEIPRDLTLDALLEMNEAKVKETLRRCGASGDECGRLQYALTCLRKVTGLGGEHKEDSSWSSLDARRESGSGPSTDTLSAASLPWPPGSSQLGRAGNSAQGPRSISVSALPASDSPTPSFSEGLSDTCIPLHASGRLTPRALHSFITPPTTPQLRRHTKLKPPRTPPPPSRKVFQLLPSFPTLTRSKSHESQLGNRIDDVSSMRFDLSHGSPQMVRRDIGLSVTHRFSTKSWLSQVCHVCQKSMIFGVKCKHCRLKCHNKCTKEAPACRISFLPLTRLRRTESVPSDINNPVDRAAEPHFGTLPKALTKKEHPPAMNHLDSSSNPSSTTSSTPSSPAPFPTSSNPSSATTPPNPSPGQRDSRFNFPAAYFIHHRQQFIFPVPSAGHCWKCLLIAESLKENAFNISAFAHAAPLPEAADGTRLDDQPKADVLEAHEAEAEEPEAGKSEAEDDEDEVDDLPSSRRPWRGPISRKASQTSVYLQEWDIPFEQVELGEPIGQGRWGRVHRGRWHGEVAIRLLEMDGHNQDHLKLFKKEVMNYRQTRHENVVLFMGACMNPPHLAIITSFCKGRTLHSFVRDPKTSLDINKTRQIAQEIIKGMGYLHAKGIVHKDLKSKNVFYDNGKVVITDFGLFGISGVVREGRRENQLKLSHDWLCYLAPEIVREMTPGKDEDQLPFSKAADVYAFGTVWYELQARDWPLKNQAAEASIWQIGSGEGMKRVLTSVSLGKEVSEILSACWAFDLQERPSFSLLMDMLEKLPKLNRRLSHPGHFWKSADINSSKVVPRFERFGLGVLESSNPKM

[7] = biological target: Calcium/calmodulin-dependent protein kinase type 1 (Homo sapiens) (UniProt Q14012); test: Inhibition of CaMK1a Lys1 labeling site in human A-375 cells at 0.5 uM by KiNativ Profiling analysis relative to control; type: cell-based
Summary of the method: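 Intact A375 melanoma cells were treated with compound at 5 or 0.5 μM, then lysed. Lysate kinases were labeled with a lysine-reactive ATP or ADP-biotin probe (KiNativ). Inhibition is read as protection of each kinase labeling site from probe labeling.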

[8] = biological target: 5'-AMP-activated protein kinase catalytic subunit alpha-2 (Homo sapiens) (UniProt P54646); test: Inhibition of AMPKa2 Lys1 labeling site in human A-375 cells at 5 uM by KiNativ Profiling analysis relative to control; type: cell-based
Summary of the method: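 Live A375 melanoma cells were treated with compound at 5 or 0.5 μM, then lysed. The lysates were labeled with a lysine-reactive ATP or ADP-biotin probe. Kinase protection from probe labeling was measured by KiNativ.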

[9] = biological target: MAP/microtubule affinity-regulating kinase 3 (Homo sapiens) (UniProt P27448); test: Inhibition of MARK3 Lys1 labeling site in human A-375 cells at 5 uM by KiNativ Profiling analysis relative to control; type: cell-based
[10] = biological target: Epidermal growth factor receptor (Homo sapiens) (UniProt P00533); test: Inhibition of EGFR ACT labeling site harbouring LLGAEEKEYHAEGGKVPIK in human A-375 cells at 0.5 uM by KiNativ Profiling analysis relative to control; type: cell-based; summary of the method: as §1
Sequence of Epidermal growth factor receptor (Homo sapiens) (P00533 whole entry): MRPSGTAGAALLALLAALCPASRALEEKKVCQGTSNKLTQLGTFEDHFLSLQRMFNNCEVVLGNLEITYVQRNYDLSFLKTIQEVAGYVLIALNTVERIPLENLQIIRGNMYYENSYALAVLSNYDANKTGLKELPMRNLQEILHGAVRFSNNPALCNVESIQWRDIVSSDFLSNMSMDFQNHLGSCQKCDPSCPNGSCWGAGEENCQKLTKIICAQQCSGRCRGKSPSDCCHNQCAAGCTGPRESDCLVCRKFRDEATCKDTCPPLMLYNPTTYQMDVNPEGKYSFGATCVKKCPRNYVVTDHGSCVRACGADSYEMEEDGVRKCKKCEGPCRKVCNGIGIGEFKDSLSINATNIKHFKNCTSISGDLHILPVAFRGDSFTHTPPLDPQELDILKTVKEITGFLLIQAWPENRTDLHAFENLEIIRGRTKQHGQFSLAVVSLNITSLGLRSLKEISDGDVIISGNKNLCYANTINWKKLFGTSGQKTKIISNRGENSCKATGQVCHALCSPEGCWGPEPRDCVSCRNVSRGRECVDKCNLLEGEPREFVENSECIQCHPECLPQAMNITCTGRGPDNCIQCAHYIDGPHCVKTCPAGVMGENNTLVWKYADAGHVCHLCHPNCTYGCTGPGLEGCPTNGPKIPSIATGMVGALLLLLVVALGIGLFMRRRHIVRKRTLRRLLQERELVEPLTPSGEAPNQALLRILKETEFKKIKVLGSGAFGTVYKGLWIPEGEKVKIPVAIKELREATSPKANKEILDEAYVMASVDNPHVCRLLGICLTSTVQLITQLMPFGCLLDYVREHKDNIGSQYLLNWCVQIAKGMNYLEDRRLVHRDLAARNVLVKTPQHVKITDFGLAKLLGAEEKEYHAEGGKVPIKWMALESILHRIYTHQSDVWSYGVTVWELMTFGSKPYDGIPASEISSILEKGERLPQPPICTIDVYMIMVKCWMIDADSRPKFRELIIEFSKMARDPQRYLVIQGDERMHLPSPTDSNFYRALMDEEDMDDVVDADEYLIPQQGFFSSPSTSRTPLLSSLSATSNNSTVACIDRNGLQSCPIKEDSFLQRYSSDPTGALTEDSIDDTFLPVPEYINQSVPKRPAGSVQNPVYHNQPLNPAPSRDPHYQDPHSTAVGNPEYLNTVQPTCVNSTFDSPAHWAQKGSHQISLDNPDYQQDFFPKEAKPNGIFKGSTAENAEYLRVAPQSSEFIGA

Sequence of 5'-AMP-activated protein kinase catalytic subunit alpha-2 (Homo sapiens) (P54646 whole entry, looked up): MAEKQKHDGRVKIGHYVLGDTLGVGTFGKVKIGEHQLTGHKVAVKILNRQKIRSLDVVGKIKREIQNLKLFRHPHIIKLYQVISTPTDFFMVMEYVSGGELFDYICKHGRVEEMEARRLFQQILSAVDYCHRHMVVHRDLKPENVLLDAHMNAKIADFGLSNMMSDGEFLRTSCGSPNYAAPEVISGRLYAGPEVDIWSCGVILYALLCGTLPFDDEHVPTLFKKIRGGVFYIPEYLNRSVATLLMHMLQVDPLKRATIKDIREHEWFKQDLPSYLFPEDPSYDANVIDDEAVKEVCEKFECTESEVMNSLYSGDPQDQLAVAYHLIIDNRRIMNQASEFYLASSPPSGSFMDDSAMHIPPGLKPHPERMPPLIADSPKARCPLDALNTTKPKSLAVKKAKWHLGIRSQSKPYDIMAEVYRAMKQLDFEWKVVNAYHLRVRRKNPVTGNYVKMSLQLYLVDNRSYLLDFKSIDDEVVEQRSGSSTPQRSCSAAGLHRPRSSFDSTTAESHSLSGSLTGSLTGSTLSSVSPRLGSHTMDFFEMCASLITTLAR
Sequence of TRAF2 and NCK-interacting protein kinase (Homo sapiens) (Q9UKE5 whole entry, looked up): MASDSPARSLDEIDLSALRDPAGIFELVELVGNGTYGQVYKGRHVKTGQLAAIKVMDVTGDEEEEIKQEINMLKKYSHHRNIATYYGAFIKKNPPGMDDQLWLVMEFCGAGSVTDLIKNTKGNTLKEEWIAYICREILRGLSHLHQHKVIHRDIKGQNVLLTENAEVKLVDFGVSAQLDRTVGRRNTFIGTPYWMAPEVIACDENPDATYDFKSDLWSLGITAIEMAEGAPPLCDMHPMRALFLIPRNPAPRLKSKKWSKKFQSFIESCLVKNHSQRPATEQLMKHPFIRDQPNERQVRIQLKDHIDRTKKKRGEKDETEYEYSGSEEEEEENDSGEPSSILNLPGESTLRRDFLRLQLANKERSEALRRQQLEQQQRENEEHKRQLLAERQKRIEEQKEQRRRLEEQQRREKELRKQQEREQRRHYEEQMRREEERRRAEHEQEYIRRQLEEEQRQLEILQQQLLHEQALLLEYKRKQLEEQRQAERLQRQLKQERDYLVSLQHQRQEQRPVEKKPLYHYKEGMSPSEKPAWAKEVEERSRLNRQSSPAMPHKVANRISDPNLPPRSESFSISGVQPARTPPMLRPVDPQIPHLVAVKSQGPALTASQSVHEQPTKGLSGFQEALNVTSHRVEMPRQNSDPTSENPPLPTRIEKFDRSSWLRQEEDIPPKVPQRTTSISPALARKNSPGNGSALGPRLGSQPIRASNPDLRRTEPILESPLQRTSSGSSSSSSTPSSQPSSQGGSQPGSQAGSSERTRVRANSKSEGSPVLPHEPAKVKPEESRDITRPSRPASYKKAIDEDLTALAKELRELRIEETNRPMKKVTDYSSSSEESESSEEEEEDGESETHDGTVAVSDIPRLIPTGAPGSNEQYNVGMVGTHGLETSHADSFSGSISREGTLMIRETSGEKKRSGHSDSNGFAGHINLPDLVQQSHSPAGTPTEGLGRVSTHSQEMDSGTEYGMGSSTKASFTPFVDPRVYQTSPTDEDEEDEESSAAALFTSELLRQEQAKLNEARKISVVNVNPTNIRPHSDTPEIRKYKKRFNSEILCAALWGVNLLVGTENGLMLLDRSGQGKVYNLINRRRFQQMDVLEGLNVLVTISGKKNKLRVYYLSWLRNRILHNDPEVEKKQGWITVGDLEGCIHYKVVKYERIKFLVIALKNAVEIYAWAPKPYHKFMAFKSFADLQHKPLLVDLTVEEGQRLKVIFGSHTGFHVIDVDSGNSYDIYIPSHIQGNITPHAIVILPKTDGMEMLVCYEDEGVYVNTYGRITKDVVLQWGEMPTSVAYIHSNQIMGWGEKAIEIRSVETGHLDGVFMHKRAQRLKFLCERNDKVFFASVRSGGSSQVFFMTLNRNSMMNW
Sequence of Cyclin-dependent kinase 11B (Homo sapiens) (P21127 whole entry): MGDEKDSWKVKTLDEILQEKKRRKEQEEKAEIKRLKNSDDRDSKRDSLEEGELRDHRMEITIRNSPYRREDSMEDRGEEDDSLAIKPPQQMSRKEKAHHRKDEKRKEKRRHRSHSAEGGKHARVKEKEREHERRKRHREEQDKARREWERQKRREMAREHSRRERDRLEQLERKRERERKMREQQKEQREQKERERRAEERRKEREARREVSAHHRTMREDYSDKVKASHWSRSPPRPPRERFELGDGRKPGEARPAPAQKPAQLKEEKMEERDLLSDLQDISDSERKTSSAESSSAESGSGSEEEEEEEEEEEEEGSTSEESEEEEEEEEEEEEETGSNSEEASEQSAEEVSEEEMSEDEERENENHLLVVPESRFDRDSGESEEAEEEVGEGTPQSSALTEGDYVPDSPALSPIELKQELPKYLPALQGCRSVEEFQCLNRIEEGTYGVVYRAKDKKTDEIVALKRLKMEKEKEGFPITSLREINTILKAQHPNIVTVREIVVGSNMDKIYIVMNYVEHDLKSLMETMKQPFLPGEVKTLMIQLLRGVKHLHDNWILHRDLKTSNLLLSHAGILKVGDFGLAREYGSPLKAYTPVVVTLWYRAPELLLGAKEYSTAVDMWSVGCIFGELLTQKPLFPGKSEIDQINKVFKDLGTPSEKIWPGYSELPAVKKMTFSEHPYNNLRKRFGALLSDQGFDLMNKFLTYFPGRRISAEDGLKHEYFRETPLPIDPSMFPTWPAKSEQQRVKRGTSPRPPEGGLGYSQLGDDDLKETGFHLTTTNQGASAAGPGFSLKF
Sequence of MAP/microtubule affinity-regulating kinase 3 (Homo sapiens) (P27448 whole entry, looked up): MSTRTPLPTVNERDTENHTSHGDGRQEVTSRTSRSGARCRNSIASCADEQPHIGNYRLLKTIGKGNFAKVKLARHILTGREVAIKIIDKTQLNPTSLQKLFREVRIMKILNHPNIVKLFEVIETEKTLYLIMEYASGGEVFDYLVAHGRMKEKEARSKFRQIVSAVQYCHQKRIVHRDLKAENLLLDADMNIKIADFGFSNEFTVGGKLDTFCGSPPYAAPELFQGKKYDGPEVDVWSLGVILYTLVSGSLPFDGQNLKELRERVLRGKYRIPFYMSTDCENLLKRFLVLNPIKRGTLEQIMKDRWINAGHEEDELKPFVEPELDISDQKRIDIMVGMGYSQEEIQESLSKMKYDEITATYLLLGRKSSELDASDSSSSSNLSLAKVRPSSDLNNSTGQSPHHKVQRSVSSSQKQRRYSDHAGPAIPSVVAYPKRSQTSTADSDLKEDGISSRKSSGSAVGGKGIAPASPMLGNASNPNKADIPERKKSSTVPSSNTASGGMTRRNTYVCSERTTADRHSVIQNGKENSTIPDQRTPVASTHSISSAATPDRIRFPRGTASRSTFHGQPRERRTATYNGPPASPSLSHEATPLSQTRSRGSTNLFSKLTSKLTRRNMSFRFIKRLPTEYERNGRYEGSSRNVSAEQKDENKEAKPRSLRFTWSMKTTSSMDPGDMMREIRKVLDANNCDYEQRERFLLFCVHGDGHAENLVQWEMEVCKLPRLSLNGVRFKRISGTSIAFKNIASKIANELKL
Sequence of Calcium/calmodulin-dependent protein kinase type 1 (Homo sapiens) (Q14012 whole entry, looked up): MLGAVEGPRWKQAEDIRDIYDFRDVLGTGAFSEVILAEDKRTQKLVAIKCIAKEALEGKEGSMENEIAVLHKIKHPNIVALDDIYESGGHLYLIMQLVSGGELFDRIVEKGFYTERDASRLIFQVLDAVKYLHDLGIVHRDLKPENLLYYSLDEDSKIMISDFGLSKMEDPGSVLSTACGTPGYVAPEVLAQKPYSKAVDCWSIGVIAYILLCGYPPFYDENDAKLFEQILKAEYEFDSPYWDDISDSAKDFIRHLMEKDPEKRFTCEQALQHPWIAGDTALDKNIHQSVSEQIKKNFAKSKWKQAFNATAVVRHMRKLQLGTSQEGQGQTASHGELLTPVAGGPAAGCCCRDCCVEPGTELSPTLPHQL

Row | SMILES | inhibition [1] | inhibition [2] | inhibition [3] | inhibition [4] | inhibition [5] | inhibition [6] | inhibition [7] | inhibition [8] | inhibition [9] | inhibition [10]
1 | CNc1cc(Oc2cc(C(=O)Nc3cc(N4CCN(C)CC4)cc(C(F)(F)F)c3)ccc2C)ncn1 | 2.7% | – | – | – | – | – | – | – | – | –
2 | CCN1CCN(Cc2ccc(NC(=O)c3ccc(C)c(Oc4ccnc5[nH]ccc45)c3)cc2C(F)(F)F)CC1 | – | 35.7% | 3.6% | 32.6% | 6.3% | 8.5% | 67% | 11.6% | 4.9% | 4.8%
3 | CNc1cc(Oc2cc(C(=O)Nc3cc(-n4cnc(C)c4)cc(C(F)(F)F)c3)ccc2C)ncn1 | 24.1% | – | – | – | – | – | – | – | – | –
4 | CCN1CCN(Cc2ccc(NC(=O)c3ccc(C)c(/C=C/c4cnc5[nH]ccc5c4OC)c3)cc2C(F)(F)F)CC1 | – | 16.9% | 9.6% | 19.5% | -9.5% | 16.8% | 37% | 37% | 13.3% | -0.5%
